Source: article PMC2916699 (Journal of molecular biology, 2009)
Like-named read-outs stand apart in the source and are kept apart here. Where a SMILES comes first, the peptide text is derived from it. The star is where a group is joined. Dansyl = CN(C)c1cccc2c(S(=O)(=O)*)cccc12

Key:
[1] = target: T1, protein farnesyltransferase (FTase) (Rattus norvegicus, UniProt Q02293+Q04631); test: Steady state continuous dansyl fluorescence assay, kcat/Km peptide; assay type: biochemical; conditions: multiple-turnover substrates, 25 °C; for kcat/KM^peptide: targeted library, dansyl fluorescence; for kcat/Km: initial library, 10 μM FPP, 0.4–10 μM dansylated peptide, 25–300 nM FTase, 50 mM HEPPSO pH 7.8, 5 mM TCEP, 5 mM MgCl2, 10 μM ZnCl
How it was run: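 Dansyl-TKCxxx peptides (0.4–10 μM) with saturating FPP 10 μM, 50 mM HEPPSO pH 7.8, 5 mM TCEP, 5 mM MgCl2, 10 μM ZnCl, 25 °C. FTase (25–300 nM) started the reaction. Dansyl fluorescence (ex 340, em 520 nm) followed to endpoint (~2–6 h). Rates converted to product using endpoint fluorescence. kcat/Km from linear or Michaelis–Menten fit of V/[E] versus peptide.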

[2] = target: FTase·I2 complex (Rattus norvegicus, UniProt Q02293+Q04631); test: Peptide binding affinity by fluorescence anisotropy
[3] = target: T1, protein farnesyltransferase (FTase); assay type: biochemical; conditions: single-turnover only (STO) peptides, initial library, 0.4–0.8 μM FTase, 50–100 μM dansylated peptide, 0.1–0.2 μM FPP, 50 mM HEPPSO pH 7.8, 5 mM MgCl2, 2 mM TCEP, 25 °C
How it was run: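 Stopped-flow, pre-mix levels: FTase (0.8–1.6 μM) with FPP (0.2–0.4 μM) in HEPPSO pH 7.8, MgCl2, TCEP, plus a phosphate mop (PNPase 0.5 units mL−1, 15 mM 7-methylguanosine). This is mixed 1:1 with dansylated peptide (100 or 200 μM) containing MDCC-labelled A197C PBP (5–10 μM), inorganic pyrophosphatase and the mop. Emission is followed at 450 nm, and a single-exponential fit gives kfarn.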

Compound | kcat/KM^peptide [1] [M⁻¹ s⁻¹] | further results
CNLK | 6300 ± 1600 | 
CVLQ |  | kcat/Km [1]: 780 ± 30 M⁻¹ s⁻¹
CQTA |  | kcat/Km [1]: 530 ± 20 M⁻¹ s⁻¹
CALV | 100 ± 20 | 
CC[C@H](C)[C@H](NC(=O)[C@H](CS)NC(=O)[C@H](CCCCN)NC(=O)[C@@H](NS(=O)(=O)c1cccc2c(N(C)C)cccc12)[C@@H](C)O)C(=O)N[C@H](C(=O)N[C@@H](C)C(=O)O)C(C)C [CIVA] (Dansyl-TKCIVA-OH) |  | Kd [2]: 5 ± 2 nM
CGIA |  | kcat/Km [1]: 160 ± 50 M⁻¹ s⁻¹
CTVS | 5800 ± 1200 | 
CALQ | 12000 ± 2000 | 
CHLS | 460 ± 20 | 
CHVQ | 4500 ± 800 | 
CPLG |  | kfarn [3]: 0.019 ± 0.001 s⁻¹
CHIM | 3300 ± 400 | 
CSVQ |  | kcat/Km [1]: 1200 ± 400 M⁻¹ s⁻¹
CVSS |  | kfarn [3]: 0.097 ± 0.009 s⁻¹
CKIV | 870 ± 70 | 
CVHF | 460 ± 40 | 
CSLH | 210 ± 10 | 
CLML |  | kcat/Km [1]: 150 ± 20 M⁻¹ s⁻¹
CTVF |  | kcat/Km [1]: 1300 ± 100 M⁻¹ s⁻¹
CSLA | 2500 ± 300 | 
CFVN | 2100 ± 700 | 
CFPS | 4700 ± 500 | 

Compound | kcat/KM^peptide [1] [M⁻¹ s⁻¹] | further results
CGVV | 90 ± 30 | 
CLLV | 100 ± 60 | 
CC[C@H](C)[C@H](NC(=O)[C@H](CO)NC(=O)[C@H](CS)NC(=O)[C@H](CCCCN)NC(=O)[C@@H](NS(=O)(=O)c1cccc2c(N(C)C)cccc12)[C@@H](C)O)C(=O)N[C@@H](CCSC)C(=O)O [CSIM] (Dansyl-TKCSIM-OH) |  | Kd [2]: 6 ± 2 nM
CHLM | 2000 ± 300 | 
CVQM |  | kcat/Km [1]: 270 ± 30 M⁻¹ s⁻¹
CTIV | 7200 ± 800 | 
CHVM | 10000 ± 8000 | 
CGLY |  | kcat/Km [1]: 1000 ± 100 M⁻¹ s⁻¹
CAKS |  | kfarn [3]: 2.3 ± 0.2 s⁻¹
CEIQ | 3100 ± 600 | 
CVLL |  | kfarn [3]: 0.83 ± 0.08 s⁻¹
CSEA |  | kfarn [3]: 0.020 ± 0.002 s⁻¹
CNLM |  | kcat/Km [1]: 1000 ± 300 M⁻¹ s⁻¹
CYIS | 12000 ± 5000 | 
CGLF |  | kcat/Km [1]: 450 ± 60 M⁻¹ s⁻¹
CYLA | 4700 ± 300 | 
CAVL |  | kfarn [3]: 0.91 ± 0.09 s⁻¹
CFTN | 970 ± 70 | 
TKCYSN |  | kfarn [3]: 0.0025 ± 0.0002 s⁻¹; kfarn ([3]; listed as TKCYSN): 0.0025 s⁻¹
CHIQ | 2200 ± 600 | 
CDVK | 3600 ± 800 | 
